Results: ChEMBL document CHEMBL4017525, “Lactam-Stapled Cell-Penetrating Peptides: Cell Uptake and Membrane Binding Properties” (J Med Chem, 2017)
The source made the active and inactive calls. No cut-off for these calls is given here.

Experiments:
[1] = Drug uptake in HEK293 cells at 2 uM after 4 hrs using fluorescein labeled compound by flow cytometric analysis; format: ADME, cell-based; details: human, hek293, 4 h
Procedure, shortened: (§1)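 Adherent cells were exposed to fluorescein-labeled peptide at 2 μM for 4 h in serum-free medium. Trypan blue (0.4% end concentration) was added before flow cytometry to quench surface-bound fluorescence. Intracellular signal was normalized to carboxyfluorescein-labeled R9, as the mean ± SD of two independent experiments.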

[2] = Drug uptake in human HeLa cells at 2 uM after 4 hrs using fluorescein labeled compound by flow cytometric analysis; format: ADME, cell-based; procedure, shortened: as §1
Escherichia coli = experiment: Antibacterial activity against Escherichia coli ATCC 25922 after 22 hrs by resazurin based broth dilution assay; format: functional; details: ATCC 25922, 22 h
Procedure, shortened: (§2)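 Standard broth dilution assay determining MIC against two Gram-negative and two Gram-positive strains. Values are the mean of two independent experiments.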

Lipid bilayer [3] = experiment: Binding affinity to POPC/POPG lipid vesicles assessed as induction of membrane leakage at peptide to lipid ratio of 1:25 at transmembrane potential of -120 mV after 30 mins by spectroflurimetric analysis
Procedure, shortened: (§3)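 Large unilamellar vesicles (100 nm extrusion) of POPC or POPC/POPG (3/1, mol/mol) were loaded with ANTS dye and DPX quencher, and leakage was read by fluorescence dequenching. Lipid was 50 μM and peptide 2 μM (1:25), incubated 30 min at 30 °C. For lines 6 and 8, a −120 mV potential (negative inside) was set with valinomycin and outside K+ replaced by Na+.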

Lipid bilayer [4] = experiment: Binding affinity to POPC/POPG lipid vesicles assessed as induction of membrane leakage at peptide to lipid ratio of 1:25 after 30 mins by spectroflurimetric analysis; procedure, shortened: as §3
Staphylococcus aureus = experiment: Antibacterial activity against Staphylococcus aureus ATCC 25923 after 22 hrs by resazurin based broth dilution assay; format: functional; details: ATCC 25923, 22 h; procedure, shortened: as §2
HEK293 = experiment: Cytotoxicity against HEK293 cells at 2 uM after 4 hrs using fluorescein labeled compound by flow cytometric analysis; format: cell-based; details: human, hek293, 4 h
Pseudomonas aeruginosa = experiment: Antibacterial activity against Pseudomonas aeruginosa ATCC 27853 after 22 hrs by resazurin based broth dilution assay; format: functional; details: ATCC 27853, 22 h; procedure, shortened: as §2
Enterococcus faecalis = experiment: Antibacterial activity against Enterococcus faecalis ATCC 29212 after 22 hrs by resazurin based broth dilution assay; format: functional; details: ATCC 29212, 22 h; procedure, shortened: as §2
HeLa = experiment: Cytotoxicity against human HeLa cells at 2 uM after 4 hrs using fluorescein labeled compound by flow cytometric analysis; format: cell-based
Lipid bilayer [5] = experiment: Binding affinity to POPC lipid vesicles assessed as induction of membrane leakage at peptide to lipid ratio of 1:25 after 30 mins by spectroflurimetric analysis; procedure, shortened: as §3
Lipid bilayer [6] = experiment: Binding affinity to POPC lipid vesicles assessed as induction of membrane leakage at peptide to lipid ratio of 1:25 at transmembrane potential of -120 mV after 30 mins by spectroflurimetric analysis; procedure, shortened: as §3

Molecule	Drug uptake [1]	Drug uptake [2]	MIC (Escherichia coli)	Activity (Lipid bilayer [3])	Activity (Lipid bilayer [4])	MIC (Staphylococcus aureus)	Activity (HEK293)	MIC (Pseudomonas aeruginosa)	MIC (Enterococcus faecalis)	Activity (HeLa)	Activity (Lipid bilayer [5])	Activity (Lipid bilayer [6])
N=C(N)NCCC[C@H](NC(=O)[C@H](CCCNC(=N)N)NC(=O)[C@H](CCCNC(=N)N)NC(=O)[C@H](CCCNC(=N)N)NC(=O)[C@H](CCCNC(=N)N)NC(=O)[C@H](CCCNC(=N)N)NC(=O)[C@H](CCCNC(=N)N)NC(=O)[C@H](CCCNC(=N)N)NC(=O)[C@@H](N)CCCNC(=N)N)C(=O)O	Active	Active										
H-AAVLLPVLLAAP-NH2	Active	Active	> 256 µg/mL	inactive	inactive	> 256 µg/mL	Non-Toxic	> 256 µg/mL	> 256 µg/mL	Non-Toxic		
H-KLALKALKALKAALKLA-NH2	Active	Active	16 µg/mL	Active	Active	16 µg/mL	Non-Toxic	256 µg/mL	256 µg/mL	Non-Toxic		
H-PLILLRLLRGQF-NH2	Active	Active	256 µg/mL	Active	Active	16 µg/mL	Non-Toxic	> 256 µg/mL	64 µg/mL	Non-Toxic		
H-QQRKRKIWSILAPLGTTLVKLVAGIG-NH2	Active	Active	32 µg/mL			32 µg/mL	Non-Toxic	64 µg/mL	32 µg/mL	Non-Toxic	100%	100%
